{"source": "PubChem BioAssay AID1885", "about": "(Broad Institute, 2009)", "note": "In all, about 300,000 compounds went through this assay and about 4,400 (1.5%) were called active. The entries come from a sample that favours actives as a whole. Values without a mark were called inactive.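 The calls were made as follows: active = mean inhibition across valid replicates above about 55% (limit read from the data); inconclusive = mean below that limit but half or more replicates reach it; inactive = mean below it, under half of replicates reach it.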"}
{"test": "Trypanosoma cruzi replication blockers in host cells – luminescence, NIH3T3 host cells, primary screen (AID 1885);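 also: signal also drops with host cell toxicity which is not excluded here; 0% = plate median of DMSO wells and 100% = zero luminescence signal; higher percent means less beta-gal luminescence so fewer parasites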", "details": "T. cruzi beta-gal in NIH3T3, luminescence, 90 h; active compounds read high; concentration not given here", "procedure,_shortened": "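System – NIH/3T3 host cells with β-galactosidase reporter T. cruzi · Doses – single 50 nL compound addition per well in DMSO · Reagent – 5000 T. cruzi trypomastigotes/well · Medium – Low-serum DMEM with 2% FBS · Timing – ≥90 h infection period, 3 h prior cell attachment · Evaluation – parasite load inhibition, % · Technique – GalScreen luminescence, 60 min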"}
{"smiles": "Cc1ccc2nc(NC(=O)C3CSC4(C)CCC(=O)N34)sc2c1", "note": "(stereo not drawn)", "inhibition": "-3.69%"}
{"smiles": "COc1ccc(CN2CCCC(N3CCc4ccccc4C3)C2)c(O)c1", "note": "(stereo not drawn)", "inhibition": "22.8%"}
{"smiles": "CCOc1ccc2ccccc2c1/C=N/NC(=O)c1c(C)cc(C)[nH]c1=O", "inhibition": "13.7%"}
{"smiles": "COCCn1cnc2c1c(=O)n(Cc1ccc(Br)cc1)c(=O)n2Cc1ccccc1", "inhibition": "19.6%"}
{"smiles": "Cc1cc(C(=O)NC2CCN(Cc3ccccc3)CC2)n[nH]1", "inhibition": "14.6%"}
{"smiles": "O=C(COC(=O)c1ccc([N+](=O)[O-])cc1Cl)NC(=O)c1ccccc1", "inhibition": "-9.49%"}
{"smiles": "Cc1nc(Nc2ccc3c(c2)OCCO3)c2nnn(Cc3ccccc3Cl)c2n1", "inhibition": "54.7% (active)"}
{"smiles": "CCN(CC)CCCSc1nc2ccccc2s1", "inhibition": "69.6% (active)"}
{"smiles": "COc1ccc2nc(N3CCN(C(=O)c4ccc([N+](=O)[O-])o4)CC3)sc2c1", "inhibition": "60.2% (active)"}
{"smiles": "O=C(OCCOCn1cc(Br)c(=O)[nH]c1=O)c1ccccc1", "inhibition": "-6.18%"}
{"smiles": "O=C(NCCc1csc(-c2ccccc2)n1)c1ccccc1F", "inhibition": "66.1% (active)"}
{"smiles": "COc1ccc(OC)c(NC(=O)c2ccc3c(c2)C(=O)N(c2ccc(OC(C)=O)cc2)C3=O)c1", "inhibition": "-18%"}
{"smiles": "COC(=O)c1ccccc1NC(=S)NC(=O)c1ccccc1F", "inhibition": "-19.3%"}
{"smiles": "Cc1csc(NC(=O)C2=COCCO2)n1", "inhibition": "-7.78%"}
{"smiles": "O=S(=O)(O)Oc1c[nH]c2ccccc12", "inhibition": "-8.75%"}
{"smiles": "CC(NS(=O)(=O)c1ccc(Br)cc1)C(=O)NCC1CCCO1", "note": "(stereo not drawn)", "inhibition": "0.0781%"}
{"smiles": "CN(N)c1nc(N2CCCC2)nc(N2CCCC2)n1", "inhibition": "-9.95%"}
{"smiles": "CCCn1c(C2CCCN2c2nc(-c3ccc(OC)cc3)cs2)nc2ccccc21", "note": "(stereo not drawn)", "inhibition": "-7.75%"}
{"smiles": "O=C(NCc1ccncc1)c1ccc(NS(=O)(=O)c2cccc([N+](=O)[O-])c2)cc1", "inhibition": "-11.6%"}
{"smiles": "COc1ccc(C(C)=O)cc1COc1ccc(Cl)c(C)c1", "inhibition": "14.6%"}
{"smiles": "COC(=O)C1=C[C@@H](C(=O)OC)[C@@H]2C3=C(C(=O)[C@]2(C)NC(=O)c2ccccc2)[C@H](C)n2c(=O)n(C)c(=O)n2[C@@H]3C1", "inhibition": "11.2%"}
{"smiles": "FC(F)Oc1ccccc1NC(=S)Nc1cccc(Cl)c1Cl", "inhibition": "0.408%"}
{"smiles": "CC(=O)c1ccc(NC(=O)c2sc3nc4n(c(=O)c3c2C)CCCCC4)cc1", "inhibition": "-12.8%"}
{"smiles": "Cc1nc(Nc2ccccc2F)c2nnn(Cc3ccccc3Cl)c2n1", "inhibition": "-8.04%"}
{"smiles": "CCNS(=O)(=O)c1ccc(NC(=O)Nc2cccc(C(F)(F)F)c2)cc1", "inhibition": "61.3% (active)"}
{"smiles": "COc1ccccc1CN1CCCC(N2CCN(c3ccc(F)cc3)CC2)C1", "note": "(stereo not drawn)", "inhibition": "57.3% (active)"}
{"smiles": "FC(F)(F)c1ccc2c3n(nc2c1)CCN=C3c1ccc(Cl)cc1", "inhibition": "1.67%"}
{"smiles": "Cc1ncc(CO)c(/C=N/NC(=O)c2cccc(S(=O)(=O)N3CCCC3)c2)c1O", "inhibition": "-9.29%"}
{"smiles": "CCOC(=O)C1(CCOC)CCN(Cc2cc3ccccc3s2)CC1", "inhibition": "6.96%"}
{"smiles": "CC1(C)Cc2c(C#N)c(SCc3nc4ccccc4[nH]3)nc(N3CCOCC3)c2CO1", "inhibition": "23.1%"}
{"smiles": "O=C(NCCNc1ccc([N+](=O)[O-])cc1)c1cccc2c(Br)cccc12", "inhibition": "5.94%"}
{"smiles": "CC(C)n1c(=O)[nH]c2cc(C(=O)Nc3ccccc3)ccc21", "inhibition": "-5.92%"}
{"smiles": "COC(=O)c1cnc(Nc2cc(C)ccc2OC)c2ccccc12", "inhibition": "-8.82%"}
{"smiles": "O=C(CCl)NNc1nc(-c2ccccc2)c2cc(Cl)ccc2n1", "inhibition": "3.67%"}
{"smiles": "CCc1ccccc1NC(=O)c1ccc2snnc2c1", "inhibition": "-10.4%"}
{"smiles": "COc1ccc(C(=NN)c2ccc(OC)cc2)cc1", "inhibition": "-17.9%"}
{"smiles": "CCOc1ccc(S(=O)(=O)Nc2nc3cc(OC)ccc3s2)cc1", "inhibition": "-7.46%"}
{"smiles": "CN(C)CCCNC(=O)/C=C/c1ccc(OCc2c(F)cccc2Cl)cc1", "inhibition": "55.5% (active)"}
{"smiles": "O=S(=O)(Nc1ccc(O)c2ccccc12)c1ccc(OC(F)(F)F)cc1", "inhibition": "8.4%"}
{"smiles": "N#Cc1cc([N+](=O)[O-])ccc1Oc1cccc(/C=N/NC(=O)c2ccc(Cl)cc2)c1", "inhibition": "74.5% (active)"}
{"smiles": "COc1cc(C(=O)OCC(=O)N(CC(C)C)C2CCS(=O)(=O)C2)ccc1OCC(C)C", "note": "(stereo not drawn)", "inhibition": "1.65%"}
{"smiles": "CCc1ccc(N2CC(C(=O)Nc3ccc(S(=O)(=O)Nc4nccs4)cc3)CC2=O)cc1", "note": "(stereo not drawn)", "inhibition": "-8.72%"}
{"smiles": "Cc1cc(=O)oc2cc(OCCC[n+]3ccccc3)ccc12", "inhibition": "1.14%"}
{"smiles": "CC1=C/C(=N\\OS(=O)(=O)c2ccccc2)C=CC1=O", "inhibition": "68.7% (active)"}
{"smiles": "CCOc1ccccc1N1CCN(C(=O)COc2ccc3c(C)cc(=O)oc3c2)CC1", "inhibition": "24%"}
{"smiles": "O=C(NCCC1CCCCN1S(=O)(=O)c1ccc(F)cc1)C(=O)NC1CC1", "note": "(stereo not drawn)", "inhibition": "-6.12%"}
{"smiles": "O=C(Nc1cccc(Br)c1)c1ccc2snnc2c1", "inhibition": "10.3%"}
{"smiles": "O=C1C(=O)N(CC2COc3ccccc3O2)c2ccccc21", "note": "(stereo not drawn)", "inhibition": "-17%"}
{"smiles": "O=[N+]([O-])c1cc(S(=O)(=O)Nc2cccc(Cl)c2)ccc1N=Nc1c(O)[nH]c2ccccc12", "inhibition": "61.7% (active)"}
{"smiles": "O=C(Nc1nc2ccc([N+](=O)[O-])cc2s1)c1ccc(S(=O)(=O)N2CCCc3ccccc32)cc1", "inhibition": "73.8% (active)"}
{"smiles": "CC(=O)NCCC(=O)Nc1nc(-c2ccc3c(c2)OCCO3)cs1", "inhibition": "-11.7%"}
{"smiles": "CCN(CC)C(=O)CSC1c2ccccc2C(=O)N1c1ccccc1", "note": "(stereo not drawn)", "inhibition": "-17.2%"}
{"smiles": "COc1cccc(COC(=O)C2CCN(S(=O)(=O)c3ccc(Cl)cc3)CC2)c1OC", "inhibition": "-3.47%"}
{"smiles": "Cc1cc(-c2ccc(/C=N/n3cnnc3)o2)c([N+](=O)[O-])cc1C", "inhibition": "-3.12%"}
{"smiles": "CCCCNC(=O)N1CCCC(N(C)CCc2ccc(OC)c(OC)c2)C1", "note": "(stereo not drawn)", "inhibition": "37.8%"}
{"smiles": "CNC(=O)C(=O)N/N=C/c1ccccn1", "inhibition": "-8.15%"}
{"smiles": "Cc1nc(N=C(N)N)nc2c(C)cccc12", "inhibition": "56.5% (active)"}
{"smiles": "CCCNC(=O)c1c(N)n(-c2ccc(S(N)(=O)=O)cc2)c2nc3ccccc3nc12", "inhibition": "-22.9%"}
